Measurements: ChEMBL document CHEMBL4411342, “Pyrrolomycins as antimicrobial agents. Microwave-assisted organic synthesis and insights into their antimicrobial mechanism of action” (Bioorg Med Chem, 2019)

Key:
Staphylococcus aureus [1] = experiment: Antibiofilm activity against Staphylococcus aureus ATCC 25923 after 24 hrs by crystal violet staining based assay; type: functional, organism-based; conditions: ATCC 25923, 24 h
How it was run: (§1)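 Overnight TSB + 2% w/v glucose cultures (37 °C, 24 h) diluted to 0.5 McFarland, inoculated into 96-well plates of TSB/2% glucose with compound (100 µg/mL screen, or 100–0.001 µM for IC50). Static 37 °C, 24 h; wells PBS-washed, 0.1% crystal violet 30 min, solubilized in 33% acetic acid, OD 540 nm. % inhibition vs growth control; duplicates, ≥3 independent experiments.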

Sortase A = biological target: T1, Sortase A (Staphylococcus aureus, UniProt Q9S446); experiment: Inhibition of Staphylococcus aureus SrtA using dabcyl-QALPETGEE-edans as substrate preincubated for 1 hr followed by substrate addition and measured at 1 min interval for 1 hr by fluorescence assay
T1 sequence (Q9S446 whole entry): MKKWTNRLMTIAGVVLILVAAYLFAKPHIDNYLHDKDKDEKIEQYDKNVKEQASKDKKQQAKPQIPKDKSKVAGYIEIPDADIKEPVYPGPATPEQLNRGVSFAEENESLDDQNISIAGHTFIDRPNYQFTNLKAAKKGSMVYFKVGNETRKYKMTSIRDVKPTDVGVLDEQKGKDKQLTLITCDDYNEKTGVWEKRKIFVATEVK
How it was run: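 Recombinant S. aureus SrtA (10 µM) preincubated 1 h at 37 °C in 50 mM Tris-HCl, 5 mM CaCl2, 150 mM NaCl, pH 7.5 with increasing inhibitor levels; FRET peptide added to 50 µM final. Cleavage fluorescence read at ex 350/em 495 nm; progress curves used for IC50. Stocks 10 mM in DMSO; berberine chloride positive control, enzyme-free substrate negative control.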

Pseudomonas aeruginosa = experiment: Antibiofilm activity against Pseudomonas aeruginosa ATCC 15442 after 24 hrs by crystal violet staining based assay; type: functional, organism-based; conditions: ATCC 15442, 24 h; how it was run: as §1
Staphylococcus aureus [2] = experiment: Inhibition of Staphylococcus aureus AtlA assessed as reduction in biofilm formation at 1 uM measured after 24 hrs
How it was run: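 S. aureus overnight culture (TSB + 2% glucose, 37 °C, 200 rpm) inoculated 1:100 into TSB/2% glucose containing 1 µM compound (from DMSO stock) in 24-well plates. Static incubation at 37 °C for 24 h. Biofilm inhibition is expressed relative to untreated cultures. Untreated and 0.1% DMSO controls. Triplicate cultivations.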

Staphylococcus aureus [3] = experiment: Inhibition of Staphylococcus aureus AtlA assessed as reduction in enzyme activity at 1 uM measured after 24 hrs y methylene blue staining based zymography relative to control
How it was run: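 Spent medium from 24 h static S. aureus cultures (1 µM compound; untreated and 0.1% DMSO controls) was centrifuged, and the supernatant was lyophilized and resuspended in Tris-HCl pH 7.4. Proteins were run on 12% SDS-PAGE containing 1 mg/mL Micrococcus lysodeikticus cells. The gel was renatured (Triton X-100 buffer, 37 °C, 16–48 h) and stained with 0.1% methylene blue. Clear bands were quantified by densitometry as lysozyme µg equivalents, in triplicate.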

| SMILES | IC50 (Staphylococcus aureus [1]) [µM] | IC50 (Sortase A) [µM] | IC50 (Pseudomonas aeruginosa) [µM] | inhibition (Staphylococcus aureus [2]) [%] | fold change (FC) (Staphylococcus aureus [3]) |
| --- | --- | --- | --- | --- | --- |
| O=C(c1cc(Br)cc(Br)c1O)c1[nH]c(Br)c(Br)c1Br | 0.0034 | 140 | 74.8 | < 80 | 2 |
| O=C(c1cc(Br)ccc1O)c1[nH]c(Br)c(Cl)c1Br | 0.0087 | 250 | 78.9 | < 80 | 2 |
| O=C(c1cc(Cl)cc(Cl)c1O)c1[nH]c(Br)c(Br)c1Br | 20.3 | 130 | 106 |  |  |
| O=C(c1cc(Cl)cc(Cl)c1O)c1[nH]c(Cl)c(Br)c1Cl | 0.0247 | 160 | 18.6 |  |  |
| O=C(c1cc(Cl)cc(Cl)c1O)c1[nH]c(Cl)c(Cl)c1Br | 0.1 | 130 | 170 |  |  |
| O=C(c1cc(Cl)c(Cl)[nH]1)c1cc(Cl)cc(Cl)c1O | 0.92 | 300 | 236 |  |  |
